Tested on: MS2 coat protein
Assay: apparent Kd, MS2 coat protein; higher = weaker binding; RNA-MaP array; FMN 200 µM where present
How it was run: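 Green signal from SNAP-549-labelled MS2 coat protein was normalised to red-channel RNA signal and to the median Fmax of control clusters. The protein was titrated from 0.7 or 1.5 nM, doubling to 3 µM, without and then with constant ligand, over designs transcribed by stalled E. coli RNA polymerase on Illumina sequencing-chip clusters, in 100 mM Tris-HCl pH 7.5, 80 mM KCl, 4 mM MgCl2, BSA, DTT, yeast tRNA and Tween-20. The apparent Kd is the median of filtered per-cluster binding-curve fits.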

[1] = designed as: OFF switch for flavin mononucleotide, no ligand
[2] = ligand present: flavin mononucleotide, designed as: OFF switch for flavin mononucleotide
[3] = designed as: ON switch for flavin mononucleotide, no ligand
[4] = ligand present: flavin mononucleotide, designed as: ON switch for flavin mononucleotide

GCCGAUUAAGUGAGGAUAUACCUAUGGAUACAUAGGUAGAAGGCACAUGAGGAUCACCCAUGUUCCUCAACGGC
apparent Kd [1]: 15.6 nM | apparent Kd [2]: 87.8 nM

GCCUCAAGUGAAGGAUAUACGAGGCCAAAUACAGUAGAAGGUCACAUGAGGAUCACCCAUGUCCCAAAGGGUGCGCAUGCGCUC
apparent Kd [1]: 40.4 nM | apparent Kd [2]: 210 nM

GCCUCAUAGUAGAAGGGACUUAGACAGUAAAGUUUAUAGAGGAAAUAACAUGAGGAUCACCCAUGUCAGGAUAUACUAAGAGGC
apparent Kd [1]: 7.42 nM | apparent Kd [2]: 9.47 nM

GCCUUAUCUGUCAGGAUAUACAAUAAAAUAAUUUUGUAGAAGGGACAUGAGGAUCACCCAUGUACAUUACAUUG
apparent Kd [1]: 58.3 nM | apparent Kd [2]: 257 nM

GCCUUCGCAUGAGGAUAUGCUCCGGUUUCCGGAGCAGAAGGCAUGUCAUAAGACAUGAGGAUCACCCAUGUAGUUAAGAAGGCA
apparent Kd [3]: 570 nM | apparent Kd [4]: 31.7 nM

GCGAAGAUAGCAGGAUAUAUGUUUCCUACAUGAGGAUCACCCAUGUAGGUGAUCAGCCGAGAAAAGUAGAAGGGCUAUCUUUGC
apparent Kd [3]: 16.5 nM | apparent Kd [4]: 13.7 nM

GCGAGCAUACAGAAGGGAUCGUCGUUGCGGCUGUCAGGAUAUGUAGCUUGGCCUAAACAUGAGGAUCACCCAUGUAUAAUGCUA
apparent Kd [3]: 66.7 nM | apparent Kd [4]: 24.3 nM

GCGAGUACGAGAGGAUAUUGACAUGAGGAUCACCCAUGUAUUUGGGAGUGUUCACUGAAUUCUUACGAGAAGGCUCGUACACGC
apparent Kd [1]: 244 nM | apparent Kd [2]: 252 nM

GCGAUGUUAGGAUAUACAUGAGGAUCACCCAUGUUCAGACUGAGCCUAGAGCGUCUAUGUAGAAGGGACUCGCA
apparent Kd [1]: 27.2 nM | apparent Kd [2]: 43.1 nM

GCGCACUAAGUGAGGAUAUCGUUUAUUUUUAGGAUCGAGAAGGCACAUGAGGAUCACCCAUGUUUGACGUGCGC
apparent Kd [1]: 20.9 nM | apparent Kd [2]: 14.1 nM

GCGCAUGUCACAGGAUAUCCCAUAGUGUACAUGAGGAUCACCCAUGUACUGCAAUGCAGACACAAGGAGAAGGGUGAGACUCGU
apparent Kd [3]: 84.8 nM | apparent Kd [4]: 96.7 nM

GCGCCAUCGUGAGAUGGCGUAACGACAUGAGGAUCACCCAUGUAGGAUAUCGAUUGCUUUGCAGUCGAGAAGGGCAAGGUAAGU
apparent Kd [1]: 30.7 nM | apparent Kd [2]: 38.1 nM

GCGCCGCAGCGGUACACGAGACAUGAGGAUCACCCAUGUGACAGAAGGGACUUGUUAAAGGUAGGUCAGGAUAUGUCUUAAAAG
apparent Kd [3]: 184 nM | apparent Kd [4]: 56.5 nM

GCGCGGUAAGGAUAUCUGCACGGAAACAUGAGGAUCACCCAUGUUCAGAUGAUUCUUAUAAGAGAAGGUACUGACA
apparent Kd [1]: 17.4 nM | apparent Kd [2]: 19.1 nM

GCGGAACAUGAGGAUCACCCAUGUAUCCCAAAUAUGGACUCACAGGAUAUCCCGAGUUGCCAGUGGGAGAAGGGUGACUCCAGA
apparent Kd [3]: 14.2 nM | apparent Kd [4]: 6.55 nM

GCGGAACAUGAGGAUCACCCAUGUAUCCCAAAUAUGGACUCACAGGAUAUCCCGAGUUUCCAGUGGGAGAAGGGUGACUCCAGA
apparent Kd [3]: 21.7 nM | apparent Kd [4]: 11.1 nM

GCGGAACAUGAGGAUCACCCAUGUAUCCGAAAUAUGGACUCACAGGAUAUCCAGAGUUGCCAAUCGGAGAAGGGUGACUCCAGC
apparent Kd [3]: 14.4 nM | apparent Kd [4]: 8.29 nM

GCGGAGUGAGGAUAUAGAACUUAAGGUACCAAUAAGGUACCCUAGAAGGCACAUGAGGAUCACCCAUGUACCGC
apparent Kd [1]: 24.3 nM | apparent Kd [2]: 24.4 nM

GCGGCUAGUGCAGGAUAUCGGCGCGUGUAGCGCCGAGAAGGGCACAUGAGGAUCACCCAUGUGAUCAAUCAAUGCUAAUGCCGC
apparent Kd [1]: 7.38 nM | apparent Kd [2]: 25.4 nM

GCGGGCAGCACAGGAUAUGUGACGUACAUGAGGAUCACCCAUGUGCGAAUGGCAGAAGGGUGAGGCCUCGGUGACCGAUUUCCG
apparent Kd [3]: 16 nM | apparent Kd [4]: 5.59 nM

GCGGUGAUCCUAGCUCACAUGAGGAUCACCCAUGUGCAGUUCAAGGAUAUACGUUGCCGCUCCGCGUAGAAGGUGAACUCGCUA
apparent Kd [1]: 43 nM | apparent Kd [2]: 44.1 nM

GCGUAAAAGAUCCUAUUUAUCUACAUGAGGAUCACCCAUGUGCAGGAUAUGCUAAAAUUAAAAUAGCAGAAGGGCAAUAACCGC
apparent Kd [1]: 54 nM | apparent Kd [2]: 179 nM

GCGUAACAUGAGGAUCACCCAUGUGCCCGAGAAUUCGGGCCGAGAAGGGUGACCGGUCGUAUGGCACAGGAUAUCGACGUUGUG
apparent Kd [3]: 30.6 nM | apparent Kd [4]: 13.4 nM

GCGUAAGAACAGAAGGGUAGACAUGAGGAUCACCCAUGUAAACAUGGAUGCAGGAUAUGUUAUAAUUGAGAUUCAUAAAUUCGC
apparent Kd [3]: 130 nM | apparent Kd [4]: 106 nM

GCGUAAUAGGUGUAGCUAGUCGUACAAGAAGGGUGGUGAACAUGAGGAUCACCCAUGUGGUCAAUACAGGAUAUUGUUAUACGC
apparent Kd [3]: 832 nM | apparent Kd [4]: 112 nM

GCGUAUAUAAGAUUUAUAAAACAGUCAGAAGGUGAUAAGACGACAUGAGGAUCACCCAUGUAAUUCAAGGAUAUGAUCAUACGC
apparent Kd [3]: 54.3 nM | apparent Kd [4]: 23.3 nM

GCGUAUUUAAUAUAUAUAAAACUGUCAGAAGGUGAUAAGACGACAUGAGGAUCACCCAUGUAAUUCAAGGAUAUGAUAAUGCGC
apparent Kd [3]: 37.3 nM | apparent Kd [4]: 20.3 nM
